Test results: ChEMBL document CHEMBL3421570, “Combinatorial Libraries As a Tool for the Discovery of Novel, Broad-Spectrum Antibacterial Agents Targeting the ESKAPE Pathogens” (J Med Chem, 2015)
Values after ≈ are worked out from the molar mass of the structure shown. Active and inactive are the calls of the source. The rule behind the calls is not given here.

How the values were obtained:
[1] = system: Staphylococcus aureus; experiment: Bactericidal activity against methicillin-resistant Staphylococcus aureus assessed as cell survival recovery at 0.001% measured after drug wash out after 120 mins by time kill assay; assay type: functional
Procedure, shortened: (§1)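 MRSA from stationary phase was regrown 3 h in TSB and seeded at OD600 0.5. […] After 120 min, cells were centrifuged and washed, serially diluted and plated for CFU. Percent recovery is relative to no-drug controls.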

[2] = system: Enterococcus faecium; experiment: Antimicrobial activity against Enterococcus faecium assessed as inhibition of microbial growth at 45 uM after 24 hrs; assay type: functional, organism-based
Procedure, shortened: (§2)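 Broth microdilution single-concentration read: overnight cultures diluted 1:1000, compound in DMF (≤2.0%) added, 37°C for 24 h, growth inhibition scored visually by lack of turbidity; triplicate. Gram-positives grown in TSB, Gram-negatives in LB.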

[3] = system: Staphylococcus aureus; experiment: Antimicrobial activity against Staphylococcus aureus assessed as inhibition of microbial growth at 45 uM after 24 hrs; assay type: functional, organism-based; procedure, shortened: as §2
[4] = system: Klebsiella pneumoniae; experiment: Antimicrobial activity against Klebsiella pneumoniae assessed as inhibition of microbial growth at 45 uM after 24 hrs; assay type: functional, organism-based; procedure, shortened: as §2
[5] = system: Acinetobacter baumannii; experiment: Antimicrobial activity against Acinetobacter baumannii assessed as inhibition of microbial growth at 45 uM after 24 hrs; assay type: functional, organism-based; procedure, shortened: as §2
[6] = system: Pseudomonas aeruginosa; experiment: Antimicrobial activity against Pseudomonas aeruginosa assessed as inhibition of microbial growth at 45 uM after 24 hrs; assay type: functional, organism-based; procedure, shortened: as §2
[7] = system: Enterobacter cloacae; experiment: Antimicrobial activity against Enterobacter cloacae assessed as inhibition of microbial growth at 45 uM after 24 hrs; assay type: functional, organism-based; procedure, shortened: as §2
[8] = system: Enterococcus faecium; experiment: Antimicrobial activity against Enterococcus faecium assessed as inhibition of microbial growth after 24 hrs; assay type: functional
Procedure, shortened: (§3)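 Broth microdilution against multidrug-resistant clinical ESKAPE isolates. Overnight cultures (TSB for Gram-positives, LB for Gram-negatives) diluted 1:1000 in fresh medium, compound in DMF (≤2.0% DMF) added at decreasing concentrations, 37°C.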

[9] = system: Staphylococcus aureus; experiment: Antimicrobial activity against Staphylococcus aureus assessed as inhibition of microbial growth after 24 hrs; assay type: functional; procedure, shortened: as §3
[10] = system: Klebsiella pneumoniae; experiment: Antimicrobial activity against Klebsiella pneumoniae assessed as inhibition of microbial growth after 24 hrs; assay type: functional; procedure, shortened: as §3
[11] = system: Acinetobacter baumannii; experiment: Antimicrobial activity against Acinetobacter baumannii assessed as inhibition of microbial growth after 24 hrs; assay type: functional; procedure, shortened: as §3
[12] = system: Pseudomonas aeruginosa; experiment: Antimicrobial activity against Pseudomonas aeruginosa assessed as inhibition of microbial growth after 24 hrs; assay type: functional; procedure, shortened: as §3
[13] = system: Enterobacter cloacae; experiment: Antimicrobial activity against Enterobacter cloacae assessed as inhibition of microbial growth after 24 hrs; assay type: functional; procedure, shortened: as §3
[14] = system: Pseudomonas aeruginosa; experiment: Antimicrobial activity against Pseudomonas aeruginosa isolate 1414 assessed as inhibition of microbial growth in presence of 100 uM efflux pump inhibitor reserpine after 24 hrs; assay type: functional, organism-based
[15] = system: Enterococcus faecium; experiment: Bactericidal activity against Enterococcus faecium after 24 hrs; assay type: functional
[16] = system: Staphylococcus aureus; experiment: Bactericidal activity against Staphylococcus aureus after 24 hrs; assay type: functional
[17] = system: Klebsiella pneumoniae; experiment: Bactericidal activity against Klebsiella pneumoniae after 24 hrs; assay type: functional
[18] = system: Acinetobacter baumannii; experiment: Bactericidal activity against Acinetobacter baumannii after 24 hrs; assay type: functional
[19] = system: Pseudomonas aeruginosa; experiment: Bactericidal activity against Pseudomonas aeruginosa after 24 hrs; assay type: functional
[20] = system: Enterobacter cloacae; experiment: Bactericidal activity against Enterobacter cloacae after 24 hrs; assay type: functional
[21] = system: Staphylococcus aureus; experiment: Effect on bacterial density of methicillin-resistant Staphylococcus aureus at MIC measured over 2 hrs period by time kill assay; assay type: functional, organism-based
[22] = system: Staphylococcus aureus; experiment: Bactericidal activity against methicillin-resistant Staphylococcus aureus assessed as cell survival recovery at MIC measured after drug wash out after 120 mins by time kill assay; assay type: functional; procedure, shortened: as §1
[23] = system: Staphylococcus aureus; experiment: Bactericidal activity against methicillin-resistant Staphylococcus aureus at MIC measured after drug wash out after 120 mins by time kill assay; assay type: functional; procedure, shortened: as §1
[24] = system: Enterococcus faecium; experiment: Antibiofilm activity against Enterococcus faecium incubated for 24 hrs followed by biofilm resuspension in PBS and measured after 24 hrs; assay type: functional
Procedure, shortened: (§4)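 Biofilms grown 24 h in 96-well plates from overnight cultures standardized to OD600 0.5 in fresh medium (human serum only for S. aureus; TSB for Gram-positives, LB for Gram-negatives). Medium then replaced with fresh medium containing a concentration range above and below MIC, 37°C overnight. After 24 h biofilm resuspended in PBS, serially diluted, plated in duplicate, CFU counted after 24 h at 37°C. Activity relative to untreated; three technical replicates; MBEC50 reported.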

[25] = system: Staphylococcus aureus; experiment: Antibiofilm activity against Staphylococcus aureus incubated for 24 hrs followed by biofilm resuspension in PBS and measured after 24 hrs; assay type: functional; procedure, shortened: as §4
[26] = system: Klebsiella pneumoniae; experiment: Antibiofilm activity against Klebsiella pneumoniae incubated for 24 hrs followed by biofilm resuspension in PBS and measured after 24 hrs; assay type: functional; procedure, shortened: as §4
[27] = system: Acinetobacter baumannii; experiment: Antibiofilm activity against Acinetobacter baumannii incubated for 24 hrs followed by biofilm resuspension in PBS and measured after 24 hrs; assay type: functional; procedure, shortened: as §4
[28] = system: Pseudomonas aeruginosa; experiment: Antibiofilm activity against Pseudomonas aeruginosa incubated for 24 hrs followed by biofilm resuspension in PBS and measured after 24 hrs; assay type: functional; procedure, shortened: as §4
[29] = system: Enterobacter cloacae; experiment: Antibiofilm activity against Enterobacter cloacae incubated for 24 hrs followed by biofilm resuspension in PBS and measured after 24 hrs; assay type: functional; procedure, shortened: as §4
[30] = system: A549; experiment: Cytotoxicity against human A549 cells after 48 hrs by MTT assay; assay type: cell-based; conditions: A549, 48 h
Procedure, shortened: (§5)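 A549 cells grown in F-12K with L-glutamine, 10% FBS, 1% penicillin-streptomycin, seeded at 1.0 × 10^5 ml−1, allowed to adhere 24 h (37°C, 5% CO2), then exposed to compound in 45% w/v (2-hydroxypropyl)-β-cyclodextrin vehicle for 48 h. MTT 4 h, formazan solubilized in DMSO, absorbance 540 nm. Percent recovery versus vehicle-only; IC50 derived; at least three independent experiments.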

[31] = Selectivity index, ratio of IC50 for human A549 cells to MIC for Enterococcus faecium
[32] = Selectivity index, ratio of IC50 for human A549 cells to MIC for Staphylococcus aureus
[33] = Selectivity index, ratio of IC50 for human A549 cells to MIC for Klebsiella pneumoniae
[34] = Selectivity index, ratio of IC50 for human A549 cells to MIC for Acinetobacter baumannii
[35] = Selectivity index, ratio of IC50 for human A549 cells to MIC for Pseudomonas aeruginosa
[36] = Selectivity index, ratio of IC50 for human A549 cells to MIC for Enterobacter cloacae
[37] = Cytotoxicity against human A549 cells assessed as cell viability recovery at 225 uM after 48 hrs by MTT assay; assay type: cell-based; conditions: read-out: Activity; procedure, shortened: as §5
[38] = Cytotoxicity against human A549 cells assessed as cell viability recovery up to 125 uM after 48 hrs by MTT assay; assay type: cell-based; conditions: read-out: Activity; procedure, shortened: as §5
[39] = Induction of hemolysis in human RBC at 10 uM incubated for 15 mins; assay type: cell-based, Erythrocyte; conditions: red blood cells, read-out: Activity
Procedure, shortened: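 Human RBCs from whole blood, resuspended 20% v/v in HA buffer (NaCl, CaCl2), compound 10 μM, 15 min at 37°C. Centrifuged 5,500 g for 1 min, supernatant OD543 read. Percent hemolysis against DMF vehicle (0%) and 1.0% Triton X-100 (100%); triplicate.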

[40] = system: Enterococcus faecium; experiment: Induction of spontaneous mutation in Enterococcus faecium at 2 to 10 MIC; assay type: functional, organism-based
[41] = system: Staphylococcus aureus; experiment: Induction of spontaneous mutation in Staphylococcus aureus at 2 to 10 MIC; assay type: functional, organism-based
[42] = system: Klebsiella pneumoniae; experiment: Induction of spontaneous mutation in Klebsiella pneumoniae at 2 to 10 MIC; assay type: functional, organism-based
[43] = system: Acinetobacter baumannii; experiment: Induction of spontaneous mutation in Acinetobacter baumannii at 2 to 10 MIC; assay type: functional, organism-based
[44] = system: Pseudomonas aeruginosa; experiment: Induction of spontaneous mutation in Pseudomonas aeruginosa at 2 to 10 MIC; assay type: functional, organism-based; conditions: 2 to 10 x MIC
[45] = system: Enterobacter cloacae; experiment: Induction of spontaneous mutation in Enterobacter cloacae at 2 to 10 MIC; assay type: functional, organism-based
[46] = system: Staphylococcus aureus; experiment: Ratio of MIC for Staphylococcus aureus measured after 8 cycle passage to MIC for wild type Staphylococcus aureus; assay type: functional
[47] = system: Klebsiella pneumoniae; experiment: Ratio of MIC for Klebsiella pneumoniae measured after 8 cycle passage to MIC for wild type Klebsiella pneumoniae; assay type: functional
[48] = system: Acinetobacter baumannii; experiment: Ratio of MIC for Acinetobacter baumannii measured after 8 cycle passage to MIC for wild type Acinetobacter baumannii; assay type: functional
[49] = system: Enterobacter cloacae; experiment: Ratio of MIC for Enterobacter cloacae measured after 8 cycle passage to MIC for wild type Enterobacter cloacae; assay type: functional
[50] = system: Staphylococcus aureus; experiment: Antimicrobial activity against Staphylococcus aureus USA300 strain FPR3757 infected in mouse model of lethal peritonitis assessed as mouse survival at 2 uM, im dosed 1 hr post infection and measured after 5 days post infection; assay type: functional, organism-based
Procedure, shortened: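 Mice, six per group, infected i.p. with 1 × 10^8 CFU ml−1 S. aureus USA300 FPR3757 in PBS with 5% mucin. Compound given i.m. at 2 μM 1 h later; vehicle 45% w/v (2-hydroxypropyl)-β-cyclodextrin in water i.v.; vancomycin i.v. as control. Monitored twice daily for 5 days, pre-moribund animals euthanized. Survival compared by log-rank test.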

CC(C)(C)CC(C)(C)c1ccc(OCCOCC[N+](C)(C)Cc2ccccc2)cc1.[Cl-] [BENZETHONIUM CHLORIDE]
Survival [1]: 0%

CCCCCCCN1C(=N)N(CCCC[C@H]2CNC(=N)N2CCC23C[C@H]4C[C@@H](C2)C[C@@H](C3)C4)C[C@@H]1CCCC
growth inhibition (GI) [2]: Active | growth inhibition (GI) [3]: Active | growth inhibition (GI) [4]: Active | growth inhibition (GI) [5]: Active | growth inhibition (GI) [6]: Active | growth inhibition (GI) [7]: Active | MIC [8]: 1.7 µM | MIC [9]: 1.7 µM | MIC [10]: 1.7 µM | MIC [11]: 1.7 µM | MIC [12]: 1.7 µM | MIC [13]: 1.7 µM | growth inhibition (GI) [14]: Active | MBC90 [15]: 3.6 µM (≈ 1.95 µg/mL) | MBC90 [16]: 2.9 µM (≈ 1.57 µg/mL) | MBC90 [17]: 2.6 µM (≈ 1.41 µg/mL) | MBC90 [18]: 4.7 µM (≈ 2.54 µg/mL) | MBC90 [19]: 2.8 µM (≈ 1.51 µg/mL) | MBC90 [20]: 2.7 µM (≈ 1.46 µg/mL) | Activity [21]: inactive | Survival [22]: 0.2% | fold change (FC) [23]: 2.5 | MBEC50 [24]: 13 µM | MBEC50 [25]: 6.4 µM | MBEC50 [26]: 8.6 µM | MBEC50 [27]: 24 µM | MBEC50 [28]: 5 µM | MBEC50 [29]: 15 µM | IC50 [30]: 146 µM | Selectivity Index [31]: 88 | Selectivity Index [32]: 88 | Selectivity Index [33]: 88 | Selectivity Index [34]: 88 | Selectivity Index [35]: 88 | Selectivity Index [36]: 88 | viability at 48 h, 225 µM [37]: 35% | viability at 48 h [38]: 53% | hemolysis at 0.25 h, 10 µM [39]: 0.34% | Activity [40]: inactive | Activity [41]: inactive | Activity [42]: inactive | Activity [43]: inactive | Activity [44]: inactive | Activity [45]: inactive | Ratio [46]: 16 | Ratio [47]: <=8 | Ratio [48]: <=8 | Ratio [49]: <=8 | Activity [50]: Active
